The term MIC50 denotes an inhibitory concentration at the 50% level, which refers to growth in some studies and to a panel of isolates in others. Lower therefore signals greater potency.

The values below come from ChEMBL document CHEMBL1155420, “Synthesis, antibacterial and antifungal activities of some carbazole derivatives” (2010).

Common to all, as to type: functional
The test system of one assay is Candida albicans. As to the kind of experiment: Antifungal activity against Candida albicans ATCC 76615 after 24 hrs by two fold serial dilution method. As to conditions: ATCC 76615, 24 h. In short, it runs like this:
(§1)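 Modified NCCLS microbroth dilution, with eleven compound concentrations from 0.5 to 512 µg/mL. Dilutions were inoculated and incubated at 35 °C for 24 h. MIC50 was taken as the first well showing about 50% growth reduction versus the drug-free well.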

The test system of another assay is Aspergillus fumigatus. As to the kind of experiment: Antifungal activity against Aspergillus fumigatus ATCC 96918 after 24 hrs by two fold serial dilution method. As to conditions: ATCC 96918, 24 h. The essentials: as §1
Another assay deals with Escherichia coli. As to the kind of experiment: Antibacterial activity against Escherichia coli ATCC 25922 after 24 hrs by two fold serial dilution method. As to conditions: ATCC 25922, 24 h. The essentials: (§2)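 MICs determined by modified microbroth twofold dilution per NCCLS. Compounds were tested at 512, 256, 128, 64, 32, 16, 8, 4, 2, 1 and 0.5 µg/mL. Dilutions were inoculated and incubated at 37 °C for 24 h. A DMSO solvent control in test medium was run at the same dilutions.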

In assay [1] the test system is Staphylococcus aureus. As to the kind of experiment: Antibacterial activity against Staphylococcus aureus ATCC 29213 after 24 hrs by two fold serial dilution method. As to conditions: ATCC 29213, 24 h. The essentials: as §2
In another assay the test system is Bacillus subtilis. As to the kind of experiment: Antibacterial activity against Bacillus subtilis ATCC 21216 after 24 hrs by two fold serial dilution method. As to conditions: ATCC 21216, 24 h. In short, it runs like this: as §2
For the next assay, the system named is Pseudomonas aeruginosa. As to the kind of experiment: Antibacterial activity against Pseudomonas aeruginosa ATCC 27853 after 24 hrs by two fold serial dilution method. Particulars: ATCC 27853, 24 h. The essentials: as §2
For the next assay, the system named is Proteus vulgaris. The experiment in a line: Antibacterial activity against Proteus vulgaris ATCC 49027 after 24 hrs by two fold serial dilution method. Particulars: ATCC 49027, 24 h. In short, it runs like this:
as §2

The test system of assay [2] is Staphylococcus aureus. The experiment in a line: Antibacterial activity against Methicillin-Resistant Staphylococcus aureus subsp. aureus N315 after 24 hrs by two fold serial dilution method. As to conditions: N315, 24 h. The essentials: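 Modified microbroth dilution following National Committee for Clinical Laboratory Standards methods. Twofold serial dilutions were set at 512, 256, 128, 64, 32, 16, 8, 4, 2, 1 and 0.5. Dilutions were inoculated with strain N315 and incubated at 37 °C for 24 h. A solvent control used medium with DMSO at the same dilutions. Read-out was the MIC.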

Converted amounts (≈) assume the structure as drawn. Where only a bound is given, the exact number is not on record here.

On to `BrCCCCn1c2ccccc2c2ccccc21`, for which the MIC50 against Candida albicans is 512 µg/mL (≈ 1690 µM); in the assay on Aspergillus fumigatus it was above 512 µg/mL; with Escherichia coli it was above 512 µg/mL; in the assay on Staphylococcus aureus [1], 256 µg/mL (≈ 847 µM); in the assay on Bacillus subtilis, above 512 µg/mL; in the assay on Pseudomonas aeruginosa it was 128 µg/mL (≈ 424 µM). Besides, the MIC50 against Proteus vulgaris and in the assay on Staphylococcus aureus [2] was above 512 µg/mL each time.
For `c1ccc2c(c1)c1ccccc1n2CCCCn1cncn1`, the MIC50 in the assay with Candida albicans was 2 µg/mL (≈ 6.89 µM); in the assay on Aspergillus fumigatus, above 512 µg/mL; in the assay on Escherichia coli, 32 µg/mL (≈ 110 µM); in the assay on Staphylococcus aureus [1], 256 µg/mL (≈ 882 µM); against Bacillus subtilis, above 512 µg/mL; in the assay with Pseudomonas aeruginosa it was 128 µg/mL (≈ 441 µM). The MIC50 with Proteus vulgaris and in the assay with Staphylococcus aureus [2] was above 512 µg/mL throughout.
For the compound `c1ccc2c(c1)c1ccccc1n2CCCCCCn1cncn1`, the MIC50 in the assay on Candida albicans is 2 µg/mL (≈ 6.28 µM); against Aspergillus fumigatus, above 512 µg/mL; in the assay with Escherichia coli, 16 µg/mL (≈ 50.2 µM); against Staphylococcus aureus [1], 32 µg/mL (≈ 100 µM); in the assay with Bacillus subtilis, above 512 µg/mL; with Pseudomonas aeruginosa it was 32 µg/mL (≈ 100 µM). The MIC50 in the assay on Proteus vulgaris was above 512 µg/mL; in the assay with Staphylococcus aureus [2], 64 µg/mL (≈ 201 µM).
With `Clc1ccc(C[n+]2cnn(Cc3ccc(Cn4c5ccccc5c5ccccc54)cc3)c2)c(Cl)c1.[Cl-]`, the MIC50 in the assay with Candida albicans was 32 µg/mL; with Aspergillus fumigatus it was 64 µg/mL; against Escherichia coli it was 2 µg/mL; in the assay with Staphylococcus aureus [1], 2 µg/mL; against Bacillus subtilis it was 2 µg/mL; in the assay with Pseudomonas aeruginosa, 4 µg/mL. Further, the MIC50 with Proteus vulgaris and against Staphylococcus aureus [2] was 8 µg/mL each time.
Consider `c1ccc2c(c1)c1ccccc1n2Cc1ccc(Cn2c3ccccc3c3ccccc32)cc1`, for which the MIC50 against Candida albicans was above 512 µg/mL; against Aspergillus fumigatus, above 512 µg/mL; against Escherichia coli, above 512 µg/mL; in the assay with Staphylococcus aureus [1] it was 256 µg/mL (≈ 586 µM); in the assay on Bacillus subtilis, above 512 µg/mL; against Pseudomonas aeruginosa, above 512 µg/mL. For the same compound, the MIC50 against Proteus vulgaris and in the assay with Staphylococcus aureus [2] was above 512 µg/mL each time.
As to `c1ccc2c(c1)c1ccccc1n2CCCCn1c2ccccc2c2ccccc21`, the MIC50 with Candida albicans, in the assay on Aspergillus fumigatus, in the assay with Escherichia coli, against Staphylococcus aureus [1], against Bacillus subtilis and against Pseudomonas aeruginosa was above 512 µg/mL in each case. In addition, the MIC50 in the assay on Proteus vulgaris was 64 µg/mL (≈ 165 µM); with Staphylococcus aureus [2], above 512 µg/mL.
On to `c1ccc2c(c1)c1ccccc1n2CCCCCCn1c2ccccc2c2ccccc21`, for which the MIC50 against Candida albicans was above 512 µg/mL; with Aspergillus fumigatus, 256 µg/mL (≈ 615 µM); in the assay with Escherichia coli, above 512 µg/mL; in the assay with Staphylococcus aureus [1], 128 µg/mL (≈ 307 µM); in the assay with Bacillus subtilis it was above 512 µg/mL; against Pseudomonas aeruginosa it was above 512 µg/mL. Besides, the MIC50 against Proteus vulgaris and in the assay on Staphylococcus aureus [2] was above 512 µg/mL each time.
In the case of `c1ccc2c(c1)c1ccccc1n2CCCCn1ccnc1`, the MIC50 stood at 16 µg/mL (≈ 55.3 µM) against Candida albicans; 64 µg/mL (≈ 221 µM) in the assay with Aspergillus fumigatus; 8 µg/mL (≈ 27.6 µM) against Escherichia coli; 2 µg/mL (≈ 6.91 µM) with Staphylococcus aureus [1]; 4 µg/mL (≈ 13.8 µM) in the assay on Bacillus subtilis; 1 µg/mL (≈ 3.46 µM) against Pseudomonas aeruginosa. Also, the MIC50 in the assay on Proteus vulgaris is 1 µg/mL (≈ 3.46 µM); against Staphylococcus aureus [2], 4 µg/mL (≈ 13.8 µM).
For `c1ccc2c(c1)c1ccccc1n2CCCCCCn1ccnc1`, the MIC50 with Candida albicans was found to be 16 µg/mL (≈ 50.4 µM); against Aspergillus fumigatus, 128 µg/mL (≈ 403 µM); in the assay with Escherichia coli, 4 µg/mL (≈ 12.6 µM); against Staphylococcus aureus [1] it was 8 µg/mL (≈ 25.2 µM); in the assay with Bacillus subtilis, 8 µg/mL (≈ 25.2 µM); in the assay with Pseudomonas aeruginosa it was 1 µg/mL (≈ 3.15 µM). For the same compound, the MIC50 in the assay with Proteus vulgaris was 1 µg/mL (≈ 3.15 µM); against Staphylococcus aureus [2], 8 µg/mL (≈ 25.2 µM).
As to `c1ccc2c(c1)c1ccccc1n2Cc1ccc(Cn2cncn2)cc1`, the MIC50 against Candida albicans was 4 µg/mL (≈ 11.8 µM); against Aspergillus fumigatus it was above 512 µg/mL; against Escherichia coli, 32 µg/mL (≈ 94.6 µM); in the assay with Staphylococcus aureus [1] it was 256 µg/mL (≈ 756 µM); against Bacillus subtilis, above 512 µg/mL; in the assay on Pseudomonas aeruginosa, above 512 µg/mL. Further, the MIC50 in the assay on Proteus vulgaris and in the assay on Staphylococcus aureus [2] was above 512 µg/mL in each case.
Regarding `BrCCCCCCn1c2ccccc2c2ccccc21`, the MIC50 in the assay with Candida albicans was above 512 µg/mL; in the assay with Aspergillus fumigatus, 512 µg/mL (≈ 1550 µM); in the assay on Escherichia coli it was above 512 µg/mL; against Staphylococcus aureus [1], 128 µg/mL (≈ 388 µM); in the assay on Bacillus subtilis, above 512 µg/mL; against Pseudomonas aeruginosa it was above 512 µg/mL. In addition, the MIC50 in the assay with Proteus vulgaris and in the assay on Staphylococcus aureus [2] was above 512 µg/mL each time.
For `c1ccc2c(c1)c1ccccc1n2Cc1ccc(Cn2ccnc2)cc1`, the MIC50 against Candida albicans was 16 µg/mL (≈ 47.4 µM); in the assay on Aspergillus fumigatus, above 512 µg/mL; in the assay with Escherichia coli it was 8 µg/mL (≈ 23.7 µM); in the assay on Staphylococcus aureus [1], 1 µg/mL (≈ 2.96 µM); against Bacillus subtilis it was 4 µg/mL (≈ 11.9 µM); against Pseudomonas aeruginosa, 1 µg/mL (≈ 2.96 µM). The MIC50 turned out to be 4 µg/mL (≈ 11.9 µM) in the assay on Proteus vulgaris and 8 µg/mL (≈ 23.7 µM) with Staphylococcus aureus [2].
For `BrCc1ccc(Cn2c3ccccc3c3ccccc32)cc1`, the MIC50 with Candida albicans is above 512 µg/mL; in the assay on Aspergillus fumigatus, above 512 µg/mL; in the assay on Escherichia coli, 256 µg/mL (≈ 731 µM); in the assay with Staphylococcus aureus [1], 128 µg/mL (≈ 365 µM); with Bacillus subtilis, 256 µg/mL (≈ 731 µM); against Pseudomonas aeruginosa it was 256 µg/mL (≈ 731 µM). For the same compound, the MIC50 with Proteus vulgaris is 512 µg/mL (≈ 1460 µM); in the assay with Staphylococcus aureus [2], above 512 µg/mL.
Take `O=C(N[C@H](CO)[C@H](O)c1ccc([N+](=O)[O-])cc1)C(Cl)Cl` [CHLORAMPHENICOL]: the MIC50 against Escherichia coli is 64 µg/mL (≈ 198 µM); with Staphylococcus aureus [1], 64 µg/mL (≈ 198 µM); in the assay with Bacillus subtilis it was above 512 µg/mL; against Pseudomonas aeruginosa, above 512 µg/mL; in the assay on Proteus vulgaris it was 16 µg/mL (≈ 49.5 µM); in the assay with Staphylococcus aureus [2], 8 µg/mL (≈ 24.8 µM).
For `OC(Cn1cncn1)(Cn1cncn1)c1ccc(F)cc1F` [FLUCONAZOLE], the MIC50 with Candida albicans is 0.5 µg/mL (≈ 1.63 µM); in the assay on Aspergillus fumigatus, 512 µg/mL (≈ 1670 µM).
For the compound `CCn1cc(C(=O)O)c(=O)c2cc(F)c(N3CCNCC3)cc21` [NORFLOXACIN], the MIC50 against Escherichia coli turned out to be 0.5 µg/mL (≈ 1.57 µM); in the assay on Staphylococcus aureus [1] it was 8 µg/mL (≈ 25.1 µM); against Bacillus subtilis, 1 µg/mL (≈ 3.13 µM); with Pseudomonas aeruginosa it was 2 µg/mL (≈ 6.26 µM); with Proteus vulgaris, 1 µg/mL (≈ 3.13 µM); with Staphylococcus aureus [2] it was 1 µg/mL (≈ 3.13 µM).
